Measurements as given in ChEMBL document CHEMBL2417474, “Synthesis, antiproliferative and anti-inflammatory activities of some novel 6-aryl-2-(p-(methanesulfonyl)phenyl)-4,5-dihydropyridazi-3(2H)-ones” (Eur J Med Chem, 2013).

Experiments:
Format in all cases: functional
A549 [1] = experiment: Growth inhibition of human A549/ATCC cells after 48 hrs by sulforhodamine B assay; conditions: A549, 48 h
Summary of the method: (§1)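 NCI 60-cell-line panel grown in RPMI-type medium with 5% fetal calf serum and 2 mM L-glutamine. Cells preincubated 24 h, then exposed continuously for 48 h to compound in DMSO at 10^-4 to 10^-8 M (five 10-fold levels). Growth read by SRB protein stain. GI50 is the concentration giving a 50% reduction in net protein increase relative to control cells.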

DU-145 = experiment: Growth inhibition of human DU145 cells assessed as cell growth at 10 uM after 48 hrs by sulforhodamine B assay; conditions: DU-145, 48 h, read-out: Activity
RPMI-8226 = experiment: Growth inhibition of human RPMI8226 cells after 48 hrs by sulforhodamine B assay; conditions: RPMI-8226, 48 h
Summary of the method: (§2)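 NCI 60-cell-line panel. Cells were grown in medium with 5% fetal calf serum and 2 mM L-glutamine, then preincubated 24 h in plates. Compounds were added from DMSO at five 10-fold concentrations from 100 to 0.01 µM and left on cells continuously for 48 h. Cell growth was read by sulforhodamine B protein stain. GI50 is the concentration that halves net protein increase relative to control cells.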

M14 = experiment: Growth inhibition of human M14 cells assessed as cell growth at 10 uM after 48 hrs by sulforhodamine B assay; conditions: M14, 48 h, read-out: Activity
SN12C = experiment: Growth inhibition of human SN12C cells after 48 hrs by sulforhodamine B assay
Summary of the method: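 Part of the NCI 60-cell-line panel. Cells were grown in 1640 medium with 5% fetal calf serum and 2 mM L-glutamine, then preincubated 24 h before compound was added. Compounds in DMSO were tested at five concentrations (100, 10, 1, 0.1, 0.01 µM) with 48 h continuous exposure. Read-out was SRB protein staining; GI50 is the concentration halving the net protein increase versus control.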

CCRF-CEM = experiment: Growth inhibition of human CCRF-CEM cells assessed as cell growth at 10 uM after 48 hrs by sulforhodamine B assay; conditions: read-out: Activity
T47D = experiment: Growth inhibition of human T47D cells after 48 hrs by sulforhodamine B assay
Summary of the method: (§3)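 NCI 60-line panel. Cells were grown in medium with 5% fetal calf serum and 2 mM L-glutamine and preincubated 24 h in plates. Compound in DMSO was added at 10^-4 to 10^-8 M (five 10-fold levels), with continuous exposure for 48 h. Growth was read by SRB protein staining. GI50 is the concentration giving 50% reduction in net protein increase versus control cells.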

HCT-15 = experiment: Growth inhibition of human HCT15 cells after 48 hrs by sulforhodamine B assay; conditions: HCT-15, 48 h; summary of the method: as §1
SW-620 = experiment: Growth inhibition of human SW620 cells after 48 hrs by sulforhodamine B assay; conditions: SW-620, 48 h; summary of the method: as §3
TK-10 = experiment: Growth inhibition of human TK10 cells after 48 hrs by sulforhodamine B assay; conditions: TK-10, 48 h; summary of the method: as §3
NCI-H23 = experiment: Growth inhibition of human NCI-H23 cells after 48 hrs by sulforhodamine B assay; conditions: NCI-H23, 48 h; summary of the method: as §2
NCI-H226 [2] = experiment: Growth inhibition of human NCI-H226 cells after 48 hrs by sulforhodamine B assay; conditions: NCI-H226, 48 h; summary of the method: as §2
COLO 205 = experiment: Growth inhibition of human COLO205 cells after 48 hrs by sulforhodamine B assay; conditions: COLO 205, 48 h; summary of the method: as §1
NCI-H460 = experiment: Growth inhibition of human NCI-H460 cells after 48 hrs by sulforhodamine B assay; conditions: NCI-H460, 48 h; summary of the method: as §2
BT-549 = experiment: Growth inhibition of human BT549 cells after 48 hrs by sulforhodamine B assay; conditions: BT-549, 48 h; summary of the method: as §1
SF-539 = experiment: Growth inhibition of human SF539 cells assessed as cell growth at 10 uM after 48 hrs by sulforhodamine B assay; conditions: SF-539, 48 h, read-out: Activity
OVCAR-5 = experiment: Growth inhibition of human OVCAR5 cells after 48 hrs by sulforhodamine B assay; conditions: OVCAR-5, 48 h; summary of the method: as §2
K562 = experiment: Growth inhibition of human K562 cells assessed as cell growth at 10 uM after 48 hrs by sulforhodamine B assay; conditions: K562, 48 h, read-out: Activity
NCI-H226 [3] = experiment: Growth inhibition of human NCI-H226 cells assessed as cell growth at 10 uM after 48 hrs by sulforhodamine B assay; conditions: NCI-H226, 48 h, read-out: Activity
HT-29 [4] = experiment: Growth inhibition of human HT-29 cells after 48 hrs by sulforhodamine B assay; conditions: HT-29, 48 h; summary of the method: as §1
[5] = Growth inhibition of human Hs 578T cells assessed as cell growth at 10 uM after 48 hrs by sulforhodamine B assay; conditions: read-out: Activity
HT-29 [6] = experiment: Growth inhibition of human HT-29 cells assessed as cell growth at 10 uM after 48 hrs by sulforhodamine B assay; conditions: HT-29, 48 h, read-out: Activity
SNB-19 = experiment: Growth inhibition of human SNB19 cells assessed as cell growth at 10 uM after 48 hrs by sulforhodamine B assay; conditions: SNB-19, 48 h, read-out: Activity
U-251 = experiment: Growth inhibition of human U251 cells after 48 hrs by sulforhodamine B assay; conditions: U-251, 48 h; summary of the method: as §3
HOP-62 = experiment: Growth inhibition of human HOP62 cells after 48 hrs by sulforhodamine B assay; conditions: HOP-62, 48 h; summary of the method: as §1
SK-OV-3 = experiment: Growth inhibition of human SKOV3 cells assessed as cell growth at 10 uM after 48 hrs by sulforhodamine B assay; conditions: SK-OV-3, 48 h, read-out: Activity
SK-MEL-2 = experiment: Growth inhibition of human SK-MEL-2 cells after 48 hrs by sulforhodamine B assay; conditions: SK-MEL-2, 48 h; summary of the method: as §2
A549 [7] = experiment: Growth inhibition of human A549/ATCC cells assessed as cell growth at 10 uM after 48 hrs by sulforhodamine B assay; conditions: A549, 48 h, read-out: Activity
SK-MEL-5 = experiment: Growth inhibition of human SK-MEL-5 cells after 48 hrs by sulforhodamine B assay; conditions: SK-MEL-5, 48 h; summary of the method: as §2
[8] = read-out: LC50 (the source's name)

Q: With `CCc1ccc(C2=NN(c3ccc(S(C)(=O)=O)cc3)C(=O)CC2)cc1` as the molecule, how does the GI50 (A549 [1]) read?
A: 0.91 µM

Q: And the TGI (A549 [1])?
A: > 100 µM

Q: And the CC50 (A549 [1]; [8])?
A: > 100 µM

Q: What about the growth at 10 µM (DU-145) of the same molecule?
A: 21.4%

Q: What about the GI50 (RPMI-8226) of the same molecule?
A: 0.42 µM

Q: And the TGI (RPMI-8226)?
A: > 100 µM

Q: What about the CC50 (RPMI-8226; [8]) of the same molecule?
A: > 100 µM

Q: What about the growth at 10 µM (M14) of the same molecule?
A: 5.99%

Q: What about the GI50 (SN12C) of the same molecule?
A: 4.81 µM

Q: And the LC50 (SN12C)?
A: > 100 µM

Q: And the TGI (SN12C)?
A: > 100 µM

Q: And the growth at 10 µM (CCRF-CEM)?
A: 15.3%

Q: What about the GI50 (T47D) of the same molecule?
A: 4.4 µM

Q: What about the LC50 (T47D) of the same molecule?
A: > 100 µM

Q: What about the TGI (T47D) of the same molecule?
A: 93.3 µM

Q: What about the GI50 (HCT-15) of the same molecule?
A: 1.9 µM

Q: What about the LC50 (HCT-15) of the same molecule?
A: > 100 µM

Q: What about the TGI (HCT-15) of the same molecule?
A: > 100 µM

Q: What about the GI50 (SW-620) of the same molecule?
A: 43.1 µM

Q: And the TGI (SW-620)?
A: > 100 µM

Q: And the CC50 (SW-620; [8])?
A: > 100 µM

Q: And the GI50 (TK-10)?
A: 8.31 µM

Q: What about the TGI (TK-10) of the same molecule?
A: > 100 µM

Q: And the CC50 (TK-10; [8])?
A: > 100 µM

Q: And the GI50 (NCI-H23)?
A: 3.19 µM

Q: And the TGI (NCI-H23)?
A: > 100 µM

Q: And the CC50 (NCI-H23; [8])?
A: > 100 µM

Q: And the GI50 (NCI-H226 [2])?
A: 0.2 µM

Q: And the TGI (NCI-H226 [2])?
A: > 100 µM

Q: What about the CC50 (NCI-H226 [2]; [8]) of the same molecule?
A: > 100 µM

Q: What about the GI50 (COLO 205) of the same molecule?
A: 1.02 µM

Q: And the TGI (COLO 205)?
A: 12.6 µM

Q: And the CC50 (COLO 205; [8])?
A: 83.8 µM

Q: And the GI50 (NCI-H460)?
A: 0.82 µM

Q: What about the TGI (NCI-H460) of the same molecule?
A: 36.9 µM

Q: And the CC50 (NCI-H460; [8])?
A: > 100 µM

Q: What about the GI50 (BT-549) of the same molecule?
A: 0.96 µM

Q: What about the TGI (BT-549) of the same molecule?
A: 35.6 µM

Q: What about the CC50 (BT-549; [8]) of the same molecule?
A: > 100 µM

Q: What about the growth at 10 µM (SF-539) of the same molecule?
A: 15.1%

Q: And the GI50 (OVCAR-5)?
A: 8.51 µM

Q: And the TGI (OVCAR-5)?
A: > 100 µM

Q: What about the CC50 (OVCAR-5; [8]) of the same molecule?
A: > 100 µM

Q: What about the growth at 10 µM (K562) of the same molecule?
A: 10.4%

Q: What about the growth at 10 µM (NCI-H226 [3]) of the same molecule?
A: 69.1%

Q: And the GI50 (HT-29 [4])?
A: 0.41 µM

Q: And the LC50 (50% lethal concentration) (HT-29 [4])?
A: > 100 µM

Q: And the TGI (HT-29 [4])?
A: 12.1 µM

Q: What about the growth at 10 µM [5] of the same molecule?
A: -0.67%

Q: What about the growth at 10 µM (HT-29 [6]) of the same molecule?
A: 11.5%

Q: What about the growth at 10 µM (SNB-19) of the same molecule?
A: 51.5%

Q: And the GI50 (U-251)?
A: 1.91 µM

Q: What about the TGI (U-251) of the same molecule?
A: > 100 µM

Q: And the CC50 (U-251; [8])?
A: > 100 µM

Q: And the GI50 (HOP-62)?
A: 4.3 µM

Q: What about the TGI (HOP-62) of the same molecule?
A: > 100 µM

Q: What about the CC50 (HOP-62; [8]) of the same molecule?
A: > 100 µM

Q: What about the growth at 10 µM (SK-OV-3) of the same molecule?
A: 28.7%

Q: What about the GI50 (SK-MEL-2) of the same molecule?
A: 0.9 µM

Q: What about the LC50 (SK-MEL-2) of the same molecule?
A: > 100 µM

Q: What about the TGI (SK-MEL-2) of the same molecule?
A: > 100 µM

Q: What about the growth at 10 µM (A549 [7]) of the same molecule?
A: 35.6%

Q: And the GI50 (SK-MEL-5)?
A: 1.48 µM

Q: What about the LC50 (SK-MEL-5) of the same molecule?
A: 35.7 µM

Q: What about the TGI (SK-MEL-5) of the same molecule?
A: 11.2 µM

Q: Which GI50 (A549 [1]) does the source give for `O=c1[nH]cc(F)c(=O)[nH]1` [FLUOROURACIL] here?
A: 0.18 µM

Q: What about the GI50 (RPMI-8226) of the same molecule?
A: 0.04 µM

Q: What about the GI50 (SN12C) of the same molecule?
A: 0.49 µM

Q: And the GI50 (T47D)?
A: 8.12 µM

Q: What about the GI50 (HCT-15) of the same molecule?
A: 0.11 µM

Q: And the GI50 (SW-620)?
A: 0.92 µM

Q: What about the GI50 (TK-10) of the same molecule?
A: 1.12 µM

Q: And the GI50 (NCI-H23)?
A: 0.33 µM

Q: And the GI50 (NCI-H226 [2])?
A: 54.7 µM

Q: What about the GI50 (COLO 205) of the same molecule?
A: 0.15 µM

Q: What about the GI50 (NCI-H460) of the same molecule?
A: 0.05 µM

Q: And the GI50 (BT-549)?
A: 10.6 µM

Q: What about the GI50 (OVCAR-5) of the same molecule?
A: 10.9 µM

Q: What about the GI50 (HT-29 [4]) of the same molecule?
A: 0.17 µM

Q: What about the GI50 (U-251) of the same molecule?
A: 0.9 µM

Q: And the GI50 (HOP-62)?
A: 0.39 µM

Q: What about the GI50 (SK-MEL-2) of the same molecule?
A: 56.7 µM

Q: What about the GI50 (SK-MEL-5) of the same molecule?
A: 0.46 µM
